In ChEMBL document CHEMBL3862036, “Biphenyl Pyridazinone Derivatives as Inhaled PDE4 Inhibitors: Structural Biology and Structure-Activity Relationships” (J Med Chem, 2016):

Columns and labels:
Adenosine receptor A2a = Adenosine receptor A2a (Homo sapiens, UniProt P29274); experiment: Antagonist activity at adenosine A2a receptor (unknown origin)
Adenosine receptor A1 = target: T1, Adenosine receptor A1 (Homo sapiens, UniProt P30542); experiment: Antagonist activity at adenosine A1 receptor (unknown origin)
T1 sequence (P30542 whole entry): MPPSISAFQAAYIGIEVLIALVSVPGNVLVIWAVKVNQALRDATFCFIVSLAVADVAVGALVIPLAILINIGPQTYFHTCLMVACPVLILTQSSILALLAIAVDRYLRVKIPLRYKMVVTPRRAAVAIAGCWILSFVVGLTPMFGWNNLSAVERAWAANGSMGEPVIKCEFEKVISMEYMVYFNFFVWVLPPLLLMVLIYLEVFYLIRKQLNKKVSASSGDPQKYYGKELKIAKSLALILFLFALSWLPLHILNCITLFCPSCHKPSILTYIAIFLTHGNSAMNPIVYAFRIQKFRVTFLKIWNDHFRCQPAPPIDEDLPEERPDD

[1] = Inhibition of PDE4 in PBMC (unknown origin) assessed as reduction in LPS-induced TNFalpha production incubated for 24 hrs by ELISA; conditions: Homo sapiens
Adenosine receptor A2b = target: T2, Adenosine receptor A2b (Homo sapiens, UniProt P29275); experiment: Antagonist activity at adenosine A2b receptor (unknown origin)
T2 sequence (P29275 whole entry): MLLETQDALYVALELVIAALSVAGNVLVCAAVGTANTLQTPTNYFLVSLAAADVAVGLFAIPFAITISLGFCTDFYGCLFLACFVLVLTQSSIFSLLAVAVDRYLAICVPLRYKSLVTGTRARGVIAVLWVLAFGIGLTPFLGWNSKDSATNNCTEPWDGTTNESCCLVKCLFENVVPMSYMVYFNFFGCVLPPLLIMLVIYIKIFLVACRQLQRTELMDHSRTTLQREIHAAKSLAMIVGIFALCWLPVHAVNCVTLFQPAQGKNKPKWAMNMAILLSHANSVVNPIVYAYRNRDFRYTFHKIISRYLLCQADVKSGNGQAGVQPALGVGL

Rattus norvegicus [2] = experiment: Anti-inflammatory activity in Sprague-Dawley rat assessed as inhibition of LPS-induced neutrophilia at 100 ug/kg, it administered as suspension with Penn-Century micro-sprayer aerosolizer dosed 18 hrs before LPS challenge and measured 22 hrs post dose; assay type: functional; conditions: inhaled or nasal
In short: (§1)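 Suspensions in PBS/0.2% Tween 80 were homogenized, with lower doses made by 1:10 dilutions. 0.2 mL was given intratracheally by MicroSprayer to isoflurane-anesthetized fasted male Sprague-Dawley rats (230–280 g). At 1 or 18 h, rats received nebulized LPS (30 mL of a 1:100 PBS dilution of 100 mg/10 mL stock) over 40 min. Four hours later, BAL neutrophils were counted by flow cytometry.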

[3] = Inhibition of PDE4 in human whole blood assessed as reduction in LPS-induced TNFalpha production incubated for 24 hrs by ELISA; assay type: tissue-based
In short: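 Human whole blood was preincubated with LPS (final 1 μg/mL) for 10 min at 37 °C with rocking. 200 μL was added to wells holding increasing inhibitor concentrations in 100% DMSO. Plates were incubated 24 h at 37 °C under agitation, then placed on ice, diluted with PBS and centrifuged at 800g, 4 °C, for 15 min before TNF-α measurement.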

Rattus norvegicus [4] = experiment: Anti-inflammatory activity in Sprague-Dawley rat assessed as inhibition of LPS-induced neutrophilia at 100 ug/kg, it administered as suspension with Penn-Century micro-sprayer aerosolizer dosed 1 hrs before LPS challenge and measured 5 hrs post dose; assay type: functional; conditions: inhaled or nasal; in short: as §1
[5] = Drug metabolism in human liver S9 fraction assessed as glucuronidation in presence of PAPS and UDPGA incubated for 20 mins; assay type: ADME, subcellular; conditions: read-out: Drug metabolism
Rattus norvegicus [6] = experiment: Anti-inflammatory activity in Sprague-Dawley rat assessed as inhibition of LPS-induced neutrophilia at 10 to 1000 ug/kg, it administered as suspension with Penn-Century micro-sprayer aerosolizer dosed 1 hrs before LPS challenge and measured 5 hrs post dose; assay type: functional; conditions: inhaled or nasal; in short: as §1
Rattus norvegicus [7] = experiment: Anti-inflammatory activity in Sprague-Dawley rat assessed as inhibition of LPS-induced neutrophilia at 1000 ug/kg, it administered as suspension with Penn-Century micro-sprayer aerosolizer dosed 1 hrs before LPS challenge and measured 5 hrs post dose; assay type: functional; conditions: inhaled or nasal; in short: as §1
Rattus norvegicus [8] = experiment: Anti-inflammatory activity in Sprague-Dawley rat assessed as inhibition of LPS-induced neutrophilia at 1000 ug/kg, it administered as suspension with Penn-Century micro-sprayer aerosolizer dosed 18 hrs before LPS challenge and measured 22 hrs post dose; assay type: functional; conditions: inhaled or nasal; in short: as §1
Rattus norvegicus [9] = experiment: Anti-inflammatory activity in Sprague-Dawley rat assessed as inhibition of LPS-induced neutrophilia at 25 ug/kg, it administered as suspension with Penn-Century micro-sprayer aerosolizer dosed 1 hrs before LPS challenge and measured 5 hrs post dose; assay type: functional; conditions: inhaled or nasal; in short: as §1
Rattus norvegicus [10] = experiment: Anti-inflammatory activity in Sprague-Dawley rat assessed as inhibition of LPS-induced neutrophilia at 1000 ug/kg, it administered as dry powder with lactose carrier through Penn-Century insufflator dosed 18 hrs before LPS challenge and measured 22 hrs post dose; assay type: functional
In short: (§2)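 Compounds were micronized, comixed with lactose, and 5 mg of the mixture was insufflated intratracheally into isoflurane-anesthetized fasted male Sprague-Dawley rats (230–280 g). LPS aerosol (30 mL of a 1:100 PBS dilution of 100 mg/10 mL stock) was nebulized for 40 min at 1 or 18 h post-dose. BAL was taken 4 h later and neutrophils counted by flow cytometry. Controls: lactose alone, lactose+LPS, fluticasone (10% in lactose).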

Rattus norvegicus [11] = experiment: Anti-inflammatory activity in Sprague-Dawley rat assessed as inhibition of LPS-induced neutrophilia at 1000 ug/kg, it administered as dry powder with lactose carrier through Penn-Century insufflator dosed 1 hrs before LPS challenge and measured 5 hrs post dose; assay type: functional; in short: as §2

Adenosine receptor A2a, sequence (P29274 whole entry): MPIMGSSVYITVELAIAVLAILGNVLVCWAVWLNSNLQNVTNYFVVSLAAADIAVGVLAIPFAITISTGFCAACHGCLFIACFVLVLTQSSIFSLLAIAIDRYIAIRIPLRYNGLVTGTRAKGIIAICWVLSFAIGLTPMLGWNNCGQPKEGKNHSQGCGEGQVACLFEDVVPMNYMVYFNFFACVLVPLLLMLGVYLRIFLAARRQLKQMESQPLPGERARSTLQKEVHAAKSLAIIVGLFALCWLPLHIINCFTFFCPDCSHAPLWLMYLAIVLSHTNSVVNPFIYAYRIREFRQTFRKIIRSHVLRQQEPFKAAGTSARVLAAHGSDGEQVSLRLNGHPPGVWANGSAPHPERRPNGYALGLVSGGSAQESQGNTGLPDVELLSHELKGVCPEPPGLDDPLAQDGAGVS

Row | Compound | IC50 (Adenosine receptor A2a) [nM] | IC50 (Adenosine receptor A1) [nM] | IC50 [1] [nM] | IC50 (Adenosine receptor A2b) [nM] | IC50 [3] [nM] | other results
1 | CCn1nc(-c2cccc(-c3cc(C#N)cc(C(=O)NC4CC4)c3)c2)cc(NC(=O)Nc2c(Cl)cncc2Cl)c1=O | > 1000 | 634 | 0.19 | > 1000 | – | –
2 | CCn1nc(-c2cccc(-c3cccc(C(=O)NCCC4CCCN4C)c3)c2)cc(NC(=O)Nc2c(Cl)cncc2Cl)c1=O (stereo not given) | 5 | 2 | 0.19 | – | 70 | inhibition in vivo at 0.1 mg/kg (Rattus norvegicus [2]): 57%; inhibition in vivo at 0.1 mg/kg (Rattus norvegicus [4]): 70%
3 | CCn1nc(-c2cccc(-c3cccc(CC(=O)NCCCCCCCN(C)CCO)c3)c2)cc(NC(=O)Nc2c(Cl)cncc2Cl)c1=O | 59 | 28 | 4.9 | 459 | 525 | –
4 | CCn1nc(-c2cccc(-c3ccc(O)cc3F)c2)cc(NC(=O)Nc2c(Cl)cncc2Cl)c1=O | – | – | 2.9 | – | 154 | metabolised at 20 min [5]: 27%
5 | CCn1nc(-c2cccc(-c3ccc(CC(=O)O)cc3)c2)cc(NC(=O)Nc2c(Cl)cncc2Cl)c1=O | > 1000 | 184 | 0.68 | > 1000 | 257 | ED50 (Rattus norvegicus [6]): 0.149 mg/kg; metabolised at 20 min [5]: 32%; inhibition in vivo at 1 mg/kg (Rattus norvegicus [7]): 80%; inhibition in vivo at 1 mg/kg (Rattus norvegicus [8]): 10%
6 | CCn1nc(-c2cccc(Br)c2)cc(NC(=O)Nc2c(Cl)cncc2Cl)c1=O | – | – | 3.7 | – | – | –
7 | CCn1nc(-c2cccc(-c3cccc(O)c3F)c2)cc(NC(=O)Nc2c(Cl)cncc2Cl)c1=O | – | – | 0.8 | – | – | –
8 | CCn1nc(-c2cccc(-c3cc(C(=O)O)ccc3F)c2)cc(NC(=O)Nc2c(Cl)cncc2Cl)c1=O | – | – | 6.6 | – | – | –
9 | CCn1nc(-c2cccc(-c3ccccc3C(=O)O)c2)cc(NC(=O)Nc2c(Cl)cncc2Cl)c1=O | – | – | 10.3 | – | – | –
10 | CCn1nc(-c2cccc(-c3cncc(C(=O)O)c3)c2)cc(NC(=O)Nc2c(Cl)cncc2Cl)c1=O | – | – | 11.6 | – | – | metabolised at 20 min [5]: 35%
11 | CCn1nc(-c2cccc(-c3cccc(C(=O)O)c3)c2)cc(NC(=O)Nc2c(Cl)cncc2Cl)c1=O | 270 | 17 | 2.17 | 222 | – | metabolised at 20 min [5]: 9%
12 | CCn1nc(-c2cccc(-c3cc(C(=O)NCCN4CCCCC4)cc(C(=O)NC4CC4)c3)c2)cc(NC(=O)Nc2c(Cl)cncc2Cl)c1=O | > 1000 | > 1000 | 0.35 | 95 | – | inhibition in vivo at 0.025 mg/kg (Rattus norvegicus [9]): 25%
13 | CCn1nc(-c2cccc(-c3cc(OCC4CC4)cc(C(=O)NCCN4CCCCC4)c3)c2)cc(NC(=O)Nc2c(Cl)cncc2Cl)c1=O | > 1000 | 81 | 0.88 | > 1000 | – | inhibition in vivo at 0.025 mg/kg (Rattus norvegicus [9]): 60%
14 | CCn1nc(-c2cccc(-c3cccc(C(N)=O)c3)c2)cc(NC(=O)Nc2c(Cl)cncc2Cl)c1=O | – | – | 0.09 | – | 67 | ED50 (Rattus norvegicus [6]): 0.067 mg/kg; inhibition in vivo at 1 mg/kg (Rattus norvegicus [10]): 15%; inhibition in vivo at 1 mg/kg (Rattus norvegicus [8]): 20%; inhibition in vivo at 1 mg/kg (Rattus norvegicus [11]): 48%
15 | CCn1nc(-c2cccc(-c3cc(C(=O)NCC[C@H]4CCCN4C)cc(C(=O)NC4CC4)c3)c2)cc(NC(=O)Nc2c(Cl)cncc2Cl)c1=O | > 1000 | 399 | 0.3 | 146 | – | inhibition in vivo at 0.1 mg/kg (Rattus norvegicus [2]): 37%; inhibition in vivo at 0.025 mg/kg (Rattus norvegicus [9]): 42%
